Active and inactive are the calls of the source. No cut-off for these calls is given here.
Key:
[1] = tested on: Human alphaherpesvirus 1; experiment: Antiviral activity against wild type Herpes simplex virus 1 KOS infected in HEL cells assessed as inhibition of virus-induced cytopathic effect; format: functional, cell-based; conditions: Human alphaherpesvirus 1, KOS
[2] = tested on: Human alphaherpesvirus 2; experiment: Antiviral activity against Herpes simplex virus 2 G infected in HEL cells assessed as inhibition of virus-induced cytopathic effect; format: functional, cell-based; conditions: Human alphaherpesvirus 2, strain G
Outline: (§1)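 Confluent cell monolayers were infected with 100 CCID50 of virus (1 CCID50 = dose infecting 50% of cultures) and incubated with varying compound concentrations. Cytopathicity was scored once complete in untreated infected controls.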

[3] = tested on: Human alphaherpesvirus 1; experiment: Antiviral activity against thymidine kinase-deficient ACV-resistant Herpes simplex virus 1 KOS infected in HEL cells assessed as inhibition of virus-induced cytopathic effect; format: functional, cell-based; conditions: Human alphaherpesvirus 1, KOS
[4] = tested on: Human alphaherpesvirus 3; experiment: Antiviral activity against wild type thymidine kinase expressing Varicella-Zoster virus Oka infected in HEL cells assessed as inhibition of virus-induced plaque formation; format: functional, cell-based; conditions: Human alphaherpesvirus 3, Oka
Outline: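 Confluent HEL cultures were inoculated with 20 PFU of VZV and incubated with varying compound concentrations. Plaques were counted once formation was complete in untreated infected controls.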

[5] = tested on: Human alphaherpesvirus 3; experiment: Antiviral activity against wild type thymidine kinase-deficient Varicella-Zoster virus 07-1 infected in HEL cells assessed as inhibition of virus-induced plaque formation; format: functional, cell-based; conditions: Human alphaherpesvirus 3, 07-1, HEL
Outline: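 HEL fibroblast monolayers were infected with 20 PFU of VZV and kept with varying compound concentrations. Plaques were counted once formation was complete in untreated infected controls.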

[6] = tested on: Human betaherpesvirus 5; experiment: Antiviral activity against Human cytomegalovirus AD169 infected in HEL cells assessed as inhibition of virus-induced cytopathic effect; format: functional, cell-based; conditions: Human betaherpesvirus 5, AD169, HEL; outline: as §1
[7] = tested on: Human betaherpesvirus 5; experiment: Antiviral activity against Human cytomegalovirus Davis infected in HEL cells assessed as inhibition of virus-induced cytopathic effect; format: functional, cell-based; conditions: Human betaherpesvirus 5, Davis; outline: as §1
[8] = tested on: Vaccinia virus; experiment: Antiviral activity against Vaccinia virus Lederle infected in HEL cells assessed as inhibition of virus-induced cytopathic effect; format: functional, cell-based; conditions: Orthopoxvirus vaccinia
[9] = tested on: HEL; experiment: (§2) Cytotoxicity against HEL cells assessed as reduction in cell growth after 3 days by coulter counter method; format: cell-based; conditions: human, hel, 72 h
Outline: (§3)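 HEL cells were seeded at 5 × 10³ cells/well and grown for 24 h, then given medium containing graded compound concentrations. After 3 days at 37 °C, cells were counted by Coulter counter.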

[10] = tested on: Vesicular stomatitis virus; experiment: Antiviral activity against Vesicular stomatitis virus infected in HEL cells assessed as inhibition of virus-induced cytopathic effect; format: functional, cell-based
[11] = tested on: Coxsackievirus B4; experiment: Antiviral activity against Coxsackie virus B4 infected in human HeLA cells assessed as inhibition of virus-induced cytopathic effect; format: functional, cell-based; outline: as §1
[12] = Antiviral activity against Respiratory syncytial virus A strain long infected in human HeLA cells assessed as inhibition of virus-induced cytopathic effect; format: functional, cell-based; outline: as §1
[13] = tested on: Human respirovirus 3; experiment: Antiviral activity against Parainfluenza virus 3 infected in African green monkey Vero cells assessed as inhibition of virus-induced cytopathic effect; format: functional; outline: as §1
[14] = tested on: Mammalian orthoreovirus 1; experiment: Antiviral activity against Reovirus-1 infected in African green monkey Vero cells assessed as inhibition of virus-induced cytopathic effect; format: functional; outline: as §1
[15] = tested on: Sindbis virus; experiment: Antiviral activity against Sindbis virus infected in African green monkey Vero cells assessed as inhibition of virus-induced cytopathic effect; format: functional; outline: as §1
[16] = tested on: Punta Toro virus; experiment: Antiviral activity against Punta Toro virus infected in African green monkey Vero cells assessed as inhibition of virus-induced cytopathic effect; format: functional; outline: as §1
[17] = tested on: Feline coronavirus; experiment: Antiviral activity against Feline coronavirus infected in CRFK cells assessed as inhibition of virus-induced cytopathic effect; format: functional, cell-based
[18] = Selectivity index, ratio of CC50 for HEL cells to EC50 for Human cytomegalovirus AD169 infected in HEL cells; format: toxicity, cell-based; conditions: read-out: Ratio CC50/EC50
[19] = Selectivity index, ratio of CC50 for HEL cells to EC50 for wild type Herpes simplex virus 1 KOS infected in HEL cells; format: toxicity, cell-based; conditions: human, read-out: Ratio CC50/EC50
Outline: (§4)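 EC50 is the concentration halving cytopathicity in HEL cells infected with 100 CCID50 HSV. […] Cells were counted by Coulter counter, and CC50 was read from plots of cell number (% of untreated) versus concentration. SI = CC50/EC50.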

[20] = Selectivity index, ratio of CC50 for HEL cells to EC50 for Herpes simplex virus 2 G infected in HEL cells; format: toxicity, cell-based; conditions: human, read-out: Ratio CC50/EC50; outline: as §4
[21] = Selectivity index, ratio of CC50 for HEL cells to EC50 for thymidine kinase-deficient ACV-resistant Herpes simplex virus 1 KOS infected in HEL cells; format: toxicity, cell-based; conditions: human, read-out: Ratio CC50/EC50; outline: as §4
[22] = Selectivity index, ratio of CC50 for HEL cells to EC50 for wild type thymidine kinase expressing Varicella-Zoster virus Oka infected in HEL cells; format: toxicity, cell-based; conditions: human, read-out: Ratio CC50/EC50
[23] = Selectivity index, ratio of CC50 for HEL cells to EC50 for wild type thymidine kinase-deficient Varicella-Zoster virus 07-1 infected in HEL cells; format: toxicity, cell-based; conditions: human, read-out: Ratio CC50/EC50
[24] = Selectivity index, ratio of CC50 for HEL cells to EC50 for Human cytomegalovirus Davis infected in HEL cells; format: toxicity, cell-based; conditions: read-out: Ratio CC50/EC50
[25] = tested on: Influenza A virus; experiment: Antiviral activity against Influenza A virus (H1N1) infected in HEL cells assessed as inhibition of virus-induced cytopathic effect; format: functional, cell-based
[26] = tested on: Influenza A virus H3N2; experiment: Antiviral activity against Influenza A virus H3N2 infected in HEL cells assessed as inhibition of virus-induced cytopathic effect; format: functional, cell-based
[27] = tested on: Influenza B virus; experiment: Antiviral activity against influenza B virus infected in HEL cells assessed as inhibition of virus-induced cytopathic effect; format: functional, cell-based
[28] = Cytotoxicity against HEL cells assessed as alteration of cell morphology by microscopic analysis; format: cell-based; conditions: human
Outline: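 MCC is the lowest compound concentration causing a microscopically detectable alteration of cell morphology.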

[29] = as §2; format: cell-based; conditions: human, HEL cells; outline: as §3

CCCCCCCCCCCCCCCCCCOCCOP(=O)(O)COCCn1cnc(N)nc1=O
EC50 [1]: 350 nM | EC50 [2]: 150 nM | EC50 [3]: 200 nM | EC50 [4]: 320 nM | EC50 [5]: 790 nM | EC50 [6]: 1120 nM | EC50 [7]: 240 nM | EC50 [8]: > 100000 nM | CC50 [9]: 79200 nM | Activity [10]: inactive | Activity [11]: inactive | Activity [12]: inactive | Activity [13]: inactive | Activity [14]: inactive | Activity [15]: inactive | Activity [16]: inactive | Activity [17]: inactive | selectivity ratio [18]: 71 to 330 | selectivity ratio [19]: 226 to 528 | selectivity ratio [20]: 226 to 528 | selectivity ratio [21]: 226 to 528 | selectivity ratio [22]: 100 to 248 | selectivity ratio [23]: 100 to 248 | selectivity ratio [24]: 71 to 330 | Activity [25]: inactive | Activity [26]: inactive | Activity [27]: inactive

CCOC(=O)[C@H](C)NP(=O)(COCCOc1cc(N)nc(N)n1)N[C@@H](C)C(=O)OCC
EC50 [1]: 3900 nM | EC50 [2]: 3460 nM | EC50 [3]: 6300 nM | EC50 [4]: 560 nM | EC50 [5]: 1690 nM | EC50 [6]: 28400 nM | EC50 [7]: 17000 nM | EC50 [8]: 157000 nM | CC50 [9]: 25900 nM | Activity [10]: inactive | Activity [11]: inactive | Activity [12]: inactive | Activity [13]: inactive | Activity [14]: inactive | Activity [15]: inactive | Activity [16]: inactive | Activity [17]: inactive | selectivity ratio [18]: ≤ 1 | selectivity ratio [19]: 4 to 15 | selectivity ratio [20]: 4 to 15 | selectivity ratio [21]: 4 to 15 | selectivity ratio [22]: 15 to 52 | selectivity ratio [23]: 15 to 52 | selectivity ratio [24]: ≤ 1 | Activity [25]: inactive | Activity [26]: inactive | Activity [27]: inactive

CC(C)OC(=O)OCOP(=O)(COCCOc1cc(N)nc(N)n1)OCOC(=O)OC(C)C
EC50 [2]: 1010 nM | EC50 [4]: 320 nM | EC50 [5]: 290 nM | EC50 [6]: 90100 nM | EC50 [7]: 86300 nM | MCC [28]: > 202 µM | CC50 at 72 h [29]: 15100 nM | Activity [11]: inactive | Activity [12]: inactive | Activity [13]: inactive | Activity [14]: inactive | Activity [15]: inactive | Activity [16]: inactive | Activity [17]: inactive

CCOC(=O)[C@H](Cc1ccccc1)NP(=O)(COCCn1cnc(N)nc1=O)N[C@@H](Cc1ccccc1)C(=O)OCC
EC50 [1]: 32500 nM | EC50 [2]: 39500 nM | EC50 [3]: 42000 nM | EC50 [4]: 29400 nM | EC50 [5]: 26800 nM | EC50 [6]: 15500 nM | EC50 [7]: 7500 nM | EC50 [8]: > 100000 nM | MCC [28]: > 100 µM | CC50 [9]: > 100000 nM | Activity [10]: inactive | Activity [11]: inactive | Activity [12]: inactive | Activity [13]: inactive | Activity [14]: inactive | Activity [15]: inactive | Activity [16]: inactive | Activity [17]: inactive | Activity [25]: inactive | Activity [26]: inactive | Activity [27]: inactive

CC(C)(C)C(=O)OCOP(=O)(COCCn1cnc(N)nc1=O)OCOC(=O)C(C)(C)C
EC50 [1]: 840 nM | EC50 [2]: 1260 nM | EC50 [3]: 730 nM | EC50 [4]: 650 nM | EC50 [5]: 1320 nM | EC50 [6]: 3240 nM | EC50 [7]: 970 nM | EC50 [8]: 152000 nM | CC50 [9]: 46000 nM | Activity [10]: inactive | Activity [11]: inactive | Activity [12]: inactive | Activity [13]: inactive | Activity [14]: inactive | Activity [15]: inactive | Activity [16]: inactive | Activity [17]: inactive | selectivity ratio [18]: 14 to 47 | selectivity ratio [19]: 37 to 63 | selectivity ratio [20]: 37 to 63 | selectivity ratio [21]: 37 to 63 | selectivity ratio [22]: 35 to 71 | selectivity ratio [23]: 35 to 71 | selectivity ratio [24]: 14 to 47 | Activity [25]: inactive | Activity [26]: inactive | Activity [27]: inactive

CCCCCCCCCCCCCCCCNC(=O)[C@@H](N)Cc1ccc(OP(=O)(COCCn2cnc(N)nc2=O)Oc2ccc(C[C@H](N)C(=O)NCCCCCCCCCCCCCCCC)cc2)cc1
EC50 [1]: 600 nM | EC50 [2]: 400 nM | EC50 [3]: 400 nM | EC50 [4]: 580 nM | EC50 [5]: 290 nM | EC50 [6]: 2160 nM | EC50 [7]: 480 nM | EC50 [8]: > 100000 nM | Activity [10]: inactive | Activity [11]: inactive | Activity [12]: inactive | Activity [13]: inactive | Activity [14]: inactive | Activity [15]: inactive | Activity [16]: inactive | Activity [17]: inactive | selectivity ratio [18]: 13 to 56 | selectivity ratio [19]: 45 to 68 | selectivity ratio [20]: 45 to 68 | selectivity ratio [21]: 45 to 68 | selectivity ratio [22]: 47 to 93 | selectivity ratio [23]: 47 to 93 | selectivity ratio [24]: 13 to 56 | Activity [25]: inactive | Activity [26]: inactive | Activity [27]: inactive
